The structures appear in SMILES notation. The source made the active and inactive calls.

Assay [1] concerns the target T1, Mu-type opioid receptor (Mus musculus, UniProt P42866). Put plainly: Antagonist activity at mouse mu opioid receptor expressed in CHO cell membrane assessed as reduction in DAMGO-induced […]-GTPgammaS binding incubated for 1.5 hrs by liquid scintillation counting method. Type of assay: functional, cell membranes. (GTPγS is a poorly hydrolysed GTP analogue; its binding reports G protein activation.)

In assay [2] the target is T1, Mu-type opioid receptor. Put plainly: Binding affinity to mouse mu opioid receptor expressed in CHO cells in presence of naltrexone incubated for 1.5 hrs by competitive radioligand binding assay. Type of assay: cell-based. The essentials: (§1)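 Competition binding. Membranes (30 μg protein) from CHO cells with mouse MOR or KOR, or human DOR. Incubated with radioligand and varying test concentrations in TME buffer, pH 7.4, 1.5 h at 30 °C. Filtration harvest. Nonspecific binding defined with 5 μM naltrexone (MOR), U50,488 (KOR) or SNC80 (DOR). IC₅₀ by nonlinear regression, converted to Ki by Cheng-Prusoff. Selectivity ratios taken from these Ki values. At least three independent experiments.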

Assay [3] has as its target Delta-type opioid receptor (Homo sapiens, UniProt P41143). Put plainly: Binding affinity to human delta opioid receptor in presence of SNC80 incubated for 1.5 hrs by competitive radioligand binding assay. The procedure, abridged: as §1
Assay [4] concerns the target Kappa-type opioid receptor (Mus musculus, UniProt P33534). Put plainly: Binding affinity to mouse kappa opioid receptor expressed in CHO cells in presence of U50488 incubated for 1.5 hrs by competitive radioligand binding assay. Type of assay: cell-based. The essentials:
as §1

Assay [5] can be described thus: Selectivity index, ratio of Ki for binding affinity to human delta opioid receptor to Ki for binding affinity to mouse mu opioid receptor. The procedure, abridged:
as §1

The species named for assay [6] is Mus musculus. Put plainly: Selectivity index, ratio of Ki for binding affinity to mouse kappa opioid receptor to Ki for binding affinity to mouse mu opioid receptor. The procedure, abridged: as §1
Assay [7] has as its target Mu-type opioid receptor (Mus musculus) (UniProt P42866). In words: Antagonist activity at mouse mu opioid receptor expressed in CHO cell membrane assessed as reduction in DAMGO-induced […]-GTPgammaS binding by measuring maximal efficacy incubated for 1.5 hrs by liquid scintillation counting method relative to control. Type of assay: functional, cell membranes. The essentials:
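[³⁵S]GTPγS binding. Membranes (10 μg protein) from CHO cells expressing MOR, KOR or DOR. Buffer TME (50 mM Tris, 3 mM MgCl₂, 0.2 mM EGTA, pH 7.4) with 100 mM NaCl, 20 μM GDP and 0.1 nM [³⁵S]GTPγS. Test compound at varying concentrations. Incubation 1.5 h at 30 °C. Nonspecific binding with 20 μM unlabeled GTPγS. Reference full agonist at 3 μM: DAMGO (MOR), U50488H (KOR), SNC80 (DOR). Filtration, then scintillation counting. Duplicates, at least three repeats.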

The test system of assay [8] is Mus musculus. In words: Antinociceptive activity against Swiss Webster mouse assessed as tail withdrawal latency from warm water by measuring maximum possible effect at 10 mg/kg, sc measured after 20 mins by warm water tail immersion assay. Type of assay: functional. The procedure, abridged:
(§2)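 Male Swiss Webster mice, 5–8 weeks, 25–35 g, 6 per group. Tail immersed (distal third) in water at 56 ± 0.1 °C. Mice included only with baseline latency 2–4 s. Compound 10 mg/kg s.c.; in the challenge arm it was given 5 min before morphine 10 mg/kg s.c. Latency read 20 min after injection, 10-s cutoff. %MPE = (test − control)/(10 − control) × 100. Dunnett-corrected one-way ANOVA.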

For assay [9], the system named is Mus musculus. In words: Antinociceptive activity against sc dosed Swiss Webster mouse model assessed as effect on morphine induced antinociception by measuring tail withdrawal latency from warm water incubated for 5 mins followed by morphine addition measured after 20 mins by warm water tail immersion assay. Type of assay: functional. To be noted: time 25.0 min. The essentials:
as §2

The EC50 is the concentration needed to bring the measured effect to its halfway point. Broadly, the Ki is a dissociation constant, usually derived from enzyme kinetics or from competition with a known ligand. Usually Emax stands for the maximal effect, on the per cent scale that the assay sets. Take `O=C(Cc1ncc[nH]1)N[C@H]1CC[C@@]2(O)[C@H]3Cc4ccc(O)c5c4[C@@]2(CCN3CC2CC2)[C@H]1O5`: the half-maximal effective concentration (EC50) in assay [1] was 1.81 nM. The Ki worked out at 0.83 nM in assay [2], 17.7 nM in assay [3] and 3.45 nM in assay [4]. Besides, the Ratio Ki was found to be 21 in [5] and 4 in [6]. In assay [7], the Emax is 19.2%. For the same compound, the MPE in [8] is on record as 36.9%.
`O=C(CCc1cnc[nH]1)N[C@@H]1CC[C@@]2(O)[C@H]3Cc4ccc(O)c5c4[C@@]2(CCN3CC2CC2)[C@H]1O5`: in [1], the EC50 came out at 3.19 nM. Besides, the Ki in assay [2] amounted to 0.6 nM; in [3] it was 35.5 nM; in [4] it was 1.8 nM. Also, the results for the Ratio Ki in assay [5] and in [6] were 60 and 3, respectively. Moreover, in assay [7], the maximal effect (Emax) was determined as 15.7%. The result in assay [8] and in assay [9] was inactive.
With `O=C(N[C@H]1CC[C@@]2(O)[C@H]3Cc4ccc(O)c5c4[C@@]2(CCN3CC2CC2)[C@H]1O5)c1cc[nH]n1`, in assay [1], the EC50 came out at 2.33 nM. Also, the Ki in assay [2] stood at 0.61 nM; in [3], 21.2 nM; in assay [4] it was 1.05 nM. The Ratio Ki was found to be 35 in assay [5] and 2 in assay [6]. Also, the Emax in assay [7] was 19.6%. Moreover, the result in assay [8] and in assay [9] was inactive.
Turning to `O=C(N[C@@H]1CC[C@@]2(O)[C@H]3Cc4ccc(O)c5c4[C@@]2(CCN3CC2CC2)[C@H]1O5)c1cn[nH]c1`, the EC50 in assay [1] is 1.77 nM. Further, the inhibition constant (Ki) was 0.65 nM in assay [2], 46.8 nM in assay [3] and 2.51 nM in assay [4]. Moreover, the figures for the Ratio Ki in [5] and in assay [6] were 72 and 4, respectively. Also, the Emax in assay [7] was determined as 16.3%. Besides, the result in assay [8] and in [9] was inactive.
On to `O=C(CCc1cc[nH]n1)N[C@@H]1CC[C@@]2(O)[C@H]3Cc4ccc(O)c5c4[C@@]2(CCN3CC2CC2)[C@H]1O5`, for which the EC50 in [1] came out at 2.76 nM. Further, the Ki in [2] is 0.21 nM; in assay [3], 42.2 nM; in assay [4] it was 2 nM. For the same compound, the Ratio Ki in [5] was 202; in assay [6], 10. Further, the maximum response (Emax) in assay [7] is 13.2%. The outcome in assay [8] and in [9] was inactive.
On to `O=C(N[C@@H]1CC[C@@]2(O)[C@H]3Cc4ccc(O)c5c4[C@@]2(CCN3CC2CC2)[C@H]1O5)c1cc[nH]n1`, for which the EC50 in assay [1] was found to be 1.83 nM. For the same compound, the Ki in assay [2] is 0.28 nM; in [3] it was 14.5 nM; in assay [4], 0.95 nM. The results for the Ratio Ki in [5] and in assay [6] were 52 and 3, respectively. Moreover, in [7], the Emax came to 10.9%. Besides, the outcome in assay [8] and in assay [9] was inactive.
In the case of `O=C(CCc1ncc[nH]1)N[C@@H]1CC[C@@]2(O)[C@H]3Cc4ccc(O)c5c4[C@@]2(CCN3CC2CC2)[C@H]1O5`, the concentration giving a half-maximal response (EC50) in assay [1] was 1.24 nM. In addition, the Ki in assay [2] stood at 0.57 nM; in assay [3] it was 55.8 nM; in [4], 0.57 nM. In addition, the Ratio Ki is 99 in assay [5] and 1 in assay [6]. Further, the maximal effect (Emax) in assay [7] is 17.7%. The outcome in [8] and in assay [9] was inactive.
Consider `O=C(N[C@H]1CC[C@@]2(O)[C@H]3Cc4ccc(O)c5c4[C@@]2(CCN3CC2CC2)[C@H]1O5)c1cnc[nH]1`, for which, in assay [1], the EC50 was found to be 4.42 nM. For the same compound, the Ki in assay [2] came to 1.11 nM; in assay [3], 32.5 nM; in assay [4], 2.76 nM. The Ratio Ki in [5] was 29; in [6], 2. Besides, the maximal response (Emax) in assay [7] is 20.7%. The result in assay [8] and in assay [9] was inactive.
In the case of `O=C(Cc1cc[nH]n1)N[C@@H]1CC[C@@]2(O)[C@H]3Cc4ccc(O)c5c4[C@@]2(CCN3CC2CC2)[C@H]1O5`, in [1], the 50% effective concentration (EC50) is 2.5 nM. In addition, the Ki amounted to 0.2 nM in [2], 36.8 nM in assay [3] and 5.05 nM in assay [4]. Further, the Ratio Ki amounted to 186 in assay [5] and 26 in [6]. In addition, in [7], the Emax was determined as 20.4%. Moreover, the MPE in assay [8] is given as 39.3%. Further, in assay [9], the result was inactive.
Regarding `O=C(Cc1ncc[nH]1)N[C@@H]1CC[C@@]2(O)[C@H]3Cc4ccc(O)c5c4[C@@]2(CCN3CC2CC2)[C@H]1O5`, the concentration for a half-maximal effect (EC50) in assay [1] is 2.07 nM. Moreover, the figures for the inhibitory constant (Ki) in assay [2], in assay [3] and in assay [4] were 0.48 nM, 89.8 nM and 5.17 nM, respectively. Also, the Ratio Ki in assay [5] was determined as 188; in [6] it was 11. Further, the maximum response (Emax) in [7] was 23.5%. Further, the outcome in [8] and in assay [9] was inactive.
Take `O=C(N[C@H]1CC[C@@]2(O)[C@H]3Cc4ccc(O)c5c4[C@@]2(CCN3CC2CC2)[C@H]1O5)c1cn[nH]c1`: in assay [1], the EC50 was found to be 1.24 nM. Moreover, the Ki in assay [2] came to 0.59 nM; in assay [3], 37.5 nM; in [4] it was 4.7 nM. Further, the Ratio Ki is 64 in assay [5] and 8 in [6]. Further, the Emax in assay [7] turned out to be 23.1%. Also, the result in assay [8] and in [9] was inactive.
With `O=C(CCc1cnc[nH]1)N[C@H]1CC[C@@]2(O)[C@H]3Cc4ccc(O)c5c4[C@@]2(CCN3CC2CC2)[C@H]1O5`, the EC50 in assay [1] is 9.47 nM. The inhibitory constant (Ki) in assay [2] is 0.2 nM; in [3] it was 21.5 nM; in [4] it was 1.21 nM. Also, the Ratio Ki in [5] was determined as 106; in assay [6], 6. For the same compound, the Emax in assay [7] was 25.4%. Besides, the result in [8] and in assay [9] was inactive.
Consider `O=C(CCc1cn[nH]c1)N[C@H]1CC[C@@]2(O)[C@H]3Cc4ccc(O)c5c4[C@@]2(CCN3CC2CC2)[C@H]1O5`, for which the EC50 in assay [1] is 12.3 nM. The inhibition constant Ki in [2] was found to be 1.09 nM; in assay [3], 91.2 nM; in assay [4] it was 39.5 nM. Besides, the Ratio Ki worked out at 83 in [5] and 36 in assay [6]. Besides, the maximal response (Emax) in [7] was determined as 14.2%. Besides, the result in [8] and in assay [9] was inactive.
As to `O=C(CCc1cn[nH]c1)N[C@@H]1CC[C@@]2(O)[C@H]3Cc4ccc(O)c5c4[C@@]2(CCN3CC2CC2)[C@H]1O5`, the EC50 in assay [1] stood at 4.28 nM. Also, the inhibitory constant (Ki) in assay [2] came out at 0.3 nM; in assay [3], 97.8 nM; in [4], 12.3 nM. The Ratio Ki in assay [5] worked out at 322; in assay [6] it was 40. Also, the maximal response (Emax) in assay [7] stood at 10.7%. For the same compound, the result in assay [8] and in [9] was inactive.
Regarding `O=C(CCc1cc[nH]n1)N[C@H]1CC[C@@]2(O)[C@H]3Cc4ccc(O)c5c4[C@@]2(CCN3CC2CC2)[C@H]1O5`, the 50% effective concentration (EC50) in [1] came to 4.22 nM. In addition, the Ki in assay [2] came to 0.5 nM; in [3], 217 nM; in assay [4], 2.75 nM. For the same compound, the Ratio Ki in assay [5] was 433; in assay [6], 6. Besides, the Emax in [7] was 22.2%. Further, the result in assay [8] and in assay [9] was inactive.
